Source: PubChem BioAssay (several laboratories)
A selection: hits, their analogues and other compounds. The true share with any hit is near 3.1%.
MEKK2mut PB1 HTS: signal of MEK5 binding to mutant human MEKK2 PB1 domain; bead flow cytometry, Alexa488-MEK5 binding to MEKK2 mutant; percent response, % at 10 µM; 0.35% of 290,000 active; AID 1530; in the data active = percent response above about 24%, passing the limit was not always enough
UBC13 polyUb: human UBC13 polyubiquitination inhibition. P61088. 0.47% of 330,000 active. UBC13 polyubiquitin chain formation, TR-FRET. inhibition, % at 20 µM. AID 485273; in the data active = inhibition above about 45%, passing the limit was not always enough
Target sequence (P61088 whole entry, looked up): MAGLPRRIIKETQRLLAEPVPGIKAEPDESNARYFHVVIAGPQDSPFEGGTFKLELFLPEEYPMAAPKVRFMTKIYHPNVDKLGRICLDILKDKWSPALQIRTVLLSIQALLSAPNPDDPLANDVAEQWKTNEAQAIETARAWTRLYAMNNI
MEKK3 PB1 HTS: modulators (inhibitors or enhancers) of MEK5 binding to human MEKK3 PB1 domain; AID 1529; binding response (% of control), % at 10 µM; 1.4% of 290,000 active; bead-based flow cytometry, Alexa488-MEK5 binding to MEKK3; actives lie on both sides; 0 = blocked by unlabeled MEK5, 100 = vehicle; Q99759;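 active = binding response more than 3 SD above or below the average of its plate-row segment, actives on both sides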;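 also: Alexa488 bead fluorescence after subtracting the streptavidin-only scavenger bead signal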
Apaf1 inhib: inhibitors of human Apaf-1 apoptosome; reconstituted apoptosome caspase-3 activity, DEVD-Rh110 fluorescence; 0.71% of 330,000 active; inhibition, % at 20 µM; O14727; active = inhibition of at least 40% at 20 µM;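 also: plate controls were DMSO wells for no effect and DEVD-CHO caspase inhibitor wells for full effect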
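Material: reconstituted apoptosome with Apaf-1, cytochrome c, caspase-9, procaspase-3, dATP; medium: pH 7.5 Hepes buffer with CHAPS, BSA, DTT; also added: cytochrome c and DEVD-Rh110 substrate; timing: 30 min plus 50 min, RT; signal: Rh110 fluorescence intensity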
PREPL inh: inhibits the human prolyl oligopeptidase-like enzyme | Q4J6C6 | recombinant PREPL, fluorescence polarization activity-based probe | inhibition, % at 5.96 µM | 0.68% of 320,000 active | AID 2751; in the data active = inhibition above about 43%;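 also: 0% = enzyme with DMSO and 100% = wells lacking enzyme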
MEKK2wt PB1 HTS: raises or lowers MEK5 binding to wildtype human MEKK2 PB1 domain. Q9Y2U5. bead flow cytometry, Alexa488-MEK5 binding to MEKK2 WT; actives lie on both sides. binding response (% of control), % at 10 µM. 1.1% of 290,000 active; in the data active = binding response below about 67% or above about 130%
MEKK2wt confirm: raises or lowers MEK5 binding to wildtype human MEKK2, retest. bead flow cytometry, Alexa488-MEK5 binding to MEKK2 WT; actives lie on both sides. 2.4% of 5,900 active. binding response (% of control), % at 10 µM. AID 1892. shares compounds with MEKK3 PB1 HTS; in the data active = binding response below about 16% or above about 210%; inactive = in between
MEKK2mut-MEK5: signal of MEK5 binding to mutant human MEKK2, retest; shares compounds with MEKK3 PB1 HTS; bead flow cytometry, Alexa488-MEK5 binding to MEKK2 mutant; percent response, % at 10 µM; 2% of 5,900 active; in the data active = percent response mostly above about 71%, no sharp cut-off; inactive = mostly below about 38%;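 also: higher means compound restores mutant binding toward wildtype level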
MEKK3 confirm: MEKK3-MEK5 PB1 inhibition, single concentration confirmation; 1.8% of 5,900 active; shares compounds with MEKK3 PB1 HTS; binding response (% of control), % at 10 µM; AID 1894; bead flow cytometry, Alexa488-MEK5 binding to MEKK3; stronger effect = lower value;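 active = binding response below 72% of control, or above a set upper limit, though filed actives all read lower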;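 also: 100% = DMSO only wells and 0% = binding blocked by excess unlabeled MEK5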
* marks the source's active call; other numbers are inactive results; [ ] = dose if it differs, or a comment.

Screening Nc1ccc(Oc2ccc3nc(-c4ccccc4)c(-c4ccccc4)nc3c2)cc1 returned MEKK2mut PB1 HTS 2, UBC13 polyUb -8, MEKK3 PB1 HTS 104, Apaf1 inhib 21, PREPL inh 19 and MEKK2wt PB1 HTS 101.
`O=C(O)CC1(CC(=O)NCc2ccc(C(F)(F)F)cc2)CCCCC1` gave MEKK2mut PB1 HTS 23, UBC13 polyUb -7, MEKK3 PB1 HTS 128*, Apaf1 inhib -6, PREPL inh 7, MEKK2wt PB1 HTS 125, MEKK2wt confirm 100, MEKK2mut-MEK5 -4 and MEKK3 confirm 101.
Brc1cccc(Nc2nc(-c3cccnc3)cs2)c1 was read as MEKK2mut PB1 HTS 1, UBC13 polyUb -2, MEKK3 PB1 HTS 109, Apaf1 inhib 19, PREPL inh 24 and MEKK2wt PB1 HTS 108.
For Cc1ccc(N/C(CSC(N)=O)=N\S(=O)(=O)c2ccc(C)cc2)cc1 the results were MEKK2mut PB1 HTS 6, UBC13 polyUb -2, MEKK3 PB1 HTS 128*, Apaf1 inhib 3, PREPL inh -7, MEKK2wt PB1 HTS 121, MEKK2wt confirm 98, MEKK2mut-MEK5 -5 and MEKK3 confirm 100.
`O=S(=O)(CCN1CCN(c2ccccc2O)CC1)c1cc(Cl)ccc1Cl` gave UBC13 polyUb -2 and Apaf1 inhib -2.
`O=C(CSc1ccc(C(F)(F)F)cc1[N+](=O)[O-])Nc1ccc2ccccc2c1` gave MEKK2mut PB1 HTS 0, UBC13 polyUb 2, MEKK3 PB1 HTS 194*, Apaf1 inhib 15, PREPL inh 11, MEKK2wt PB1 HTS 106, MEKK2wt confirm 96, MEKK2mut-MEK5 -6 and MEKK3 confirm 99.
`O=C(CSc1nnc(-c2ccco2)o1)N1CCN(c2ccccc2)CC1` gave MEKK2mut PB1 HTS 5, UBC13 polyUb -1, MEKK3 PB1 HTS 136*, Apaf1 inhib -1, PREPL inh -37, MEKK2wt PB1 HTS 122, MEKK2wt confirm 106, MEKK2mut-MEK5 2 and MEKK3 confirm 106.
COC(=O)c1c(NC(=O)Cc2ccc(OC)c(S(=O)(=O)N3CCOCC3)c2)sc(C)c1C was read as UBC13 polyUb -1, Apaf1 inhib 24 and PREPL inh -6.
Screening Cc1ccc(C(=O)NC(=S)Nc2nc(-c3cccc([N+](=O)[O-])c3)cs2)c(Cl)c1 returned MEKK2mut PB1 HTS -16, UBC13 polyUb 13, MEKK3 PB1 HTS 45*[inhibitor], Apaf1 inhib -4, PREPL inh -6, MEKK2wt PB1 HTS 51, MEKK2wt confirm 103, MEKK2mut-MEK5 -2 and MEKK3 confirm 103.
COc1ccc(Cc2nnc(SCC(=O)N(C)CC(=O)Nc3ccc(C)cc3)o2)cc1 was read as UBC13 polyUb -1, Apaf1 inhib 9 and PREPL inh -10.
`c1cc(-c2cccs2)nc(-c2cccs2)c1` gave MEKK2mut PB1 HTS -3, UBC13 polyUb 4, MEKK3 PB1 HTS 96, Apaf1 inhib 5, PREPL inh -1 and MEKK2wt PB1 HTS 94.
`Cc1ccc(NC(=O)CCC(=O)OCC(=O)c2ccc(Oc3ccc([N+](=O)[O-])cc3)cc2)cc1` gave MEKK2mut PB1 HTS 0, UBC13 polyUb -34, MEKK3 PB1 HTS 144*, Apaf1 inhib 1, PREPL inh 5, MEKK2wt PB1 HTS 108, MEKK2wt confirm 101, MEKK2mut-MEK5 1 and MEKK3 confirm 104.
